Assay results taken from publication PMC3448169 (mBio, 2012).
“Also recorded” adds a separate entry of the source. Ends that are not written are not given here. * marks the point of attachment. Biotin = O=C1N[C@H]2[C@H](CS[C@H]2CCCCC(=O)*)N1; Ahx = NCCCCCC(=O)O

T1: rabbit muscle aldolase (Oryctolagus cuniculus, UniProt P00883)
T1 sequence (P00883 1-364): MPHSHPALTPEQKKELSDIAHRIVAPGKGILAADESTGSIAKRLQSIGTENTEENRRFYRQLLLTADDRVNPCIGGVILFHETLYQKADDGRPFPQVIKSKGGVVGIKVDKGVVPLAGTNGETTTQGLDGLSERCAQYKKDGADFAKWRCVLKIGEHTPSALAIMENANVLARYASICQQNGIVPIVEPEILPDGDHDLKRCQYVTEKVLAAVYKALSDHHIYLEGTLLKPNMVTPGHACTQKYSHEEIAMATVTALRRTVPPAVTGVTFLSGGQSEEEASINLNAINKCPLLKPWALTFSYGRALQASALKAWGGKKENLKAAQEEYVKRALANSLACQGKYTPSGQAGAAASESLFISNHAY

B1: rabbit muscle aldolase (enzyme, UniProt P00883 1-364, looked up)
chain: T1 sequence (P00883 1-364)
B2: RH4 C-terminal cytoplasmic tail peptide (peptide)
peptide: {Biotin-Ahx}-EDEVEDEVEDEDENENEVENENEDFNDI
B3: RH1 C-terminal cytoplasmic tail peptide (peptide)
peptide: {Biotin-Ahx}-KQEDKEQEKQQQNDFVCDNNKMDDKSTQKYGRNQEEVMEISFDNDYI

Experiments:
GAPDH = test: SPR analysis of GAPDH binding to immobilized peptides; set-up: species or system yeast; details: curves did not fit the 1:1 or the two-state model, no KD determined
yeast GAPDH = test: GAPDH pulldown assay with biotinylated peptides on streptavidin-agarose beads; assay type: binding; details: pulldown competition, 10 mM NADH
Procedure, shortened: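 Test peptides carried an N-terminal biotin–Ahx linker, were dissolved in 20 mM Tris-HCl pH 8.0 at 0.5 mg/ml, and were bound to streptavidin-agarose for 1 h at RT, then washed. After four washes, bound protein was boiled in reducing LDS buffer and run on 4–12% bis-Tris gels.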

rabbit muscle aldolase [1] = biological target: T1, rabbit muscle aldolase; test: SPR analysis of aldolase binding to immobilized peptides; details: SPR sensorgrams, aldolase 50 to 800 nM
Procedure, shortened: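 CM5 chips at 25°C carried amine-coupled NeutrAvidin with captured biotinylated peptides (0.5 µg/ml). Rabbit muscle aldolase was injected in 10 mM HEPES pH 7.5/100 mM KCl/0.5 mM EDTA/1 mM MgCl₂/0.2% Tween 20, with F1-6P added in some runs. Flow was 20 µl/min, with 4 min association and 10 min dissociation, and glycine pH 2.5 regeneration. NeutrAvidin-only reference cells were subtracted. ka and kd came from global fits to a 1:1 Langmuir or a two-state model.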

[2] = biological target: BAEBL (EBA140) C-terminal cytoplasmic tail peptide (Plasmodium falciparum); test: SPR
[3] = biological target: B3; test: SPR
[4] = biological target: B2; test: SPR
rabbit muscle aldolase [5] = biological target: B1; test: SPR

YMFDQQINVVNSDLYSEGIYDDTTTF [JESEBL]
GAPDH binding by SPR (qualitative) (GAPDH): demonstrated binding | GAPDH binding on adding the cofactor NADH (yeast GAPDH): blocked | binding to aldolase by SPR (qualitative) (rabbit muscle aldolase [1]): not to bind; also recorded: no binding was seen

yeast GAPDH (glyceraldehyde-3-phosphate dehydrogenase) (from UniProt P00359 1-332) (enzyme)
Kd [2]: 461 nM | ka1 (two-state model, step 1) [2]: 10200 M^-1 S^-1 | kd1 (two-state model, step 1) [2]: 0.016 s⁻¹ | kd2 (two-state model, step 2) [2]: 0.003 s⁻¹

B1
ka1 (two-state model, step 1) [3]: 45400 M^-1 S^-1 | ka2 (two-state model, step 2) [3]: 0.018 s⁻¹ | kd1 (two-state model, step 1) [3]: 0.082 s⁻¹ | kd2 (two-state model, step 2) [3]: 0.000647 s⁻¹ | ka1 (two-state model, step 1) [4]: 16000 M^-1 S^-1 | ka2 (two-state model, step 2) [4]: 0.012 s⁻¹ | kd1 (two-state model, step 1) [4]: 0.034 s⁻¹ | kd2 (two-state model, step 2) [4]: 0.000269 s⁻¹

{Biotin-Ahx}-ETLGEEDKDLDEPEQFRLPEENEWN [TRAP (thrombospondin-related anonymous protein) C-terminal cytoplasmic tail peptide]
Kd (rabbit muscle aldolase [5]): 106 nM

B2
Kd (rabbit muscle aldolase [5]): 47 nM

{Biotin-Ahx}-NDHLSNYADKEEIIEIVFDENEEKYF [RH2b C-terminal cytoplasmic tail peptide]
Kd (rabbit muscle aldolase [5]): 214 nM | koff (rabbit muscle aldolase [5]): 0.000183 s⁻¹ | kon (rabbit muscle aldolase [5]): 856 M⁻¹ s⁻¹

B3
Kd (rabbit muscle aldolase [5]): 61 nM
